Results of several laboratories.
Lines come from different studies, so protocols differ. ≈ marks a conversion by molar mass, not a printed value.
Organism: Escherichia coli

| SMILES | assay | test system | conditions | measurement | result |
| --- | --- | --- | --- | --- | --- |
| c1ccc2[nH]c(-c3ccncc3)nc2c1 | microbial growth, broth dilution | ATCC25922 |  | MIC | 128 µg/mL (≈ 656 µM) |
| CN1CC(O)=C(C(=O)NC(C(=O)NC2C(=O)N3C2SC(C)(C)C3C(=O)O)c2ccccc2)C1=O (stereo not drawn) | microbial growth, well diffusion | BW25113 | 200 µM | inhibition zone | 10.5 mm |
| Cc1c(NC(=O)CC2=NC(=O)CS2)c(=O)n(-c2ccccc2)n1C | microbial killing, broth dilution |  |  | MBC | 0.5 µg/mL (≈ 1.45 µM) |
| O=c1cccccc1Sc1cccccc1=O | microbial growth, broth dilution | ATCC35218 |  | MIC80 | 13.2 µM (≈ 3.2 µg/mL) |
| Clc1ccc(-n2cc(COc3cccc4cccnc34)nn2)cc1 | microbial growth, broth dilution | ATCC25922 |  | IC50 | 470 µg/mL |
| N=C(N)c1ccccc1OCc1cccc(COc2ccccc2C(=N)N)c1 | microbial growth, broth dilution | BW25113 |  | MIC | > 200 µg/mL |
| C=CCn1c(-c2ccc(Cl)cc2)nc2ccccc21 | microbial growth, broth dilution | ATCC25922 |  | MIC | 64 µg/mL (≈ 238 µM) |
| COc1ccc(-n2cc(COc3cc(C(C)C)ccc3C)nn2)cc1 | microbial growth, broth dilution | ATCC25922 |  | IC50 | 320 µg/mL |
| COc1cc(C=Cc2cc(-c3ccccc3)nc(O)n2)ccc1O | microbial growth, disc diffusion | ATCC25922 | 250 µg/mL | inhibition zone | 6 mm |
| CCCC(=O)Oc1c(C)c(O)c(C(=O)/C=C/c2ccccc2)c(OC)c1C | microbial killing, broth dilution | ATCC25922 |  | MBC | > 5000 µg/mL |
| CC(C)c1cccc(=O)c(O)c1 | microbial growth, broth dilution | ATCC35218 |  | MIC80 | 44.4 µM (≈ 7.29 µg/mL) |
| CC(C)Oc1c(NC(=O)c2ccc(NC(=O)[C@H](CC(N)=O)NC(=O)c3ccc(NC(=O)c4ccc(C(F)(F)F)cc4)cc3)cc2)ccc(C(=O)Nc2ccc(C(=O)O)cc2)c1O | microbial growth | DSM1116 |  | MIC | 0.5 µg/mL (≈ 0.585 µM) |
| N=C(N)c1ccccc1OCc1ccccc1COc1ccccc1C(=N)N | microbial growth | BW25113 |  | MIC | > 200 µg/mL |
| O=C(O)c1cn(C2CC2)c2cc(N3CCNCC3)c(F)cc2c1=O | microbial growth, broth dilution | ATCC25922 |  | IC50 | 0.125 µg/mL |
| C[C@H]1COc2c(N3CCN(C)CC3)c(F)cc3c(=O)c(C(=O)O)cn1c23 | microbial growth | ATCC25922 |  | MIC | 0.04 µg/mL (≈ 0.111 µM) |
| CCCCCCCCCC(=O)Oc1c(C)c(O)c(C(=O)/C=C/c2ccccc2)c(OC)c1C | microbial killing, broth dilution | ATCC25922 |  | MBC | > 5000 µg/mL |
| CCN1CCN(C(=O)N[C@@H](C(=O)N[C@@H]2C(=O)N3[C@@H]2SC(C)(C)[C@@H]3C(=O)O)c2ccccc2)C(=O)C1=O | microbial growth, well diffusion | BW25113 | 200 µM | inhibition zone | 19 mm |
| CCCCCCCC(=O)Oc1c(C)c(O)c(C(=O)/C=C/c2ccccc2)c(OC)c1C | microbial killing, broth dilution | ATCC25922 |  | MBC | > 5000 µg/mL |
| Cc1ccc2nc(-c3ccc([N+](=O)[O-])cc3)n(Cc3ccccc3)c2c1 | microbial growth, broth dilution | ATCC25922 |  | MIC | 64 µg/mL (≈ 186 µM) |
| Cc1ccc(S(=O)(=O)Oc2cccc3cccnc23)cc1 | microbial growth, broth dilution | ATCC25922 |  | IC50 | 133 µg/mL |
| COc1cc(C=CC(=O)CC(c2ccc([N+](=O)[O-])cc2)n2ccnc2)ccc1O (stereo not drawn) | microbial growth, disc diffusion | ATCC25922 | 250 µg/mL | inhibition zone | 7.67 mm |

| SMILES | assay | test system | conditions | measurement | result |
| --- | --- | --- | --- | --- | --- |
| Oc1ccc(-c2cc(Cl)sc2Cl)cc1O | microbial growth | AS19 | 10 h | IC50 | 6.1 µM |
| N=C(N)c1ccc(OCc2ccc3ccc(COc4ccc(C(=N)N)cc4)cc3c2)cc1 | microbial growth | BW25113 |  | MIC | ≥ 200 µg/mL |
| COc1ccc(-c2nc3ccccc3n2Cc2ccccc2)cc1OC | microbial growth, broth dilution | ATCC25922 |  | MIC | 64 µg/mL (≈ 186 µM) |
| COc1c(C)c(OCc2ccccc2)c(C)c(O)c1C(=O)/C=C/c1ccccc1 | microbial killing, broth dilution | ATCC25922 |  | MBC | > 5000 µg/mL |
| Cc1cc(N)c2ccccc2[n+]1CCCCCCCCCC[n+]1c(C)cc(N)c2ccccc21 | microbial growth, disc diffusion |  | 50 µg/disc | inhibition zone | 0 mm |
| O=C(Sc1cccccc1=O)c1ccc(C(F)(F)F)cc1 | microbial growth, broth dilution | ATCC35218 |  | MIC80 | 66.7 µM (≈ 20.7 µg/mL) |
| CC(C)Oc1c(NC(=O)c2ccc(NC(=O)[C@H](CC(N)=O)NC(=O)c3ccc(NC(=O)C(C)Oc4ccc(C#N)cc4)cc3)cc2)ccc(C(=O)Nc2ccc(C(=O)O)cc2)c1O (stereo partly drawn) | microbial growth | DSM1116 |  | MIC | 0.06 µg/mL (≈ 0.0701 µM) |
| c1ccc(-n2cc(COc3cccc4cccnc34)nn2)cc1 | microbial growth, broth dilution | ATCC25922 |  | IC50 | 408 µg/mL |
| COc1cc(C=Cc2cc(-c3ccc(N(C)C)cc3)nc(O)n2)ccc1O | microbial growth, disc diffusion | ATCC25922 | 250 µg/mL | inhibition zone | 6 mm |
| COc1c(N2C[C@@H]3CCCN[C@@H]3C2)c(F)cc2c(=O)c(C(=O)O)cn(C3CC3)c12 | microbial growth | ATCC 8739, ATCC8739 |  | MIC90 | 0.06 µg/mL (≈ 0.149 µM) |
| CC1(C)SC2C(NC(=O)C(NC(=O)C3=C(O)C4(CC4)NC3=O)c3ccccc3)C(=O)N2C1C(=O)O (stereo not drawn) | microbial growth, well diffusion | BW25113 | 200 µM | inhibition zone | 10 mm |
| O=C1C=C(O)C(=O)c2ccccc21 | microbial growth, broth dilution | ATCC25922 |  | IC50 | 179 µg/mL |
| O=C(N/N=C/c1ccc([N+](=O)[O-])o1)c1ccc(O)cc1 | microbial growth | ATCC35218 |  | MIC90 | 0.98 µg/mL (≈ 3.56 µM) |
| c1cncc(-c2nc3ccccc3[nH]2)c1 | microbial growth, broth dilution | ATCC25922 |  | MIC | 64 µg/mL (≈ 328 µM) |
| O=S(=O)(Oc1cccc2cccnc12)c1cccs1 | microbial growth, broth dilution | ATCC25922 |  | IC50 | 165 µg/mL |
| C#CCCCCCCCCC=CCC(O)CC(O)CO (stereo not drawn) | microbial growth, broth dilution | ATCC35218 |  | IC50 | > 200 µg/mL |
| Cc1ccc(C(C)C)cc1OCc1cn(-c2ccccc2)nn1 | microbial growth, broth dilution | ATCC25922 |  | IC50 | 249 µg/mL |
| N=C(N)c1cccc(OCc2ccc(COc3cccc(C(=N)N)c3)cc2)c1 | microbial growth, broth dilution | W3110 |  | MIC | > 200 µg/mL |
| O=C(N[C@H](CO)[C@H](O)c1ccc([N+](=O)[O-])cc1)C(Cl)Cl | microbial growth | ATCC 8739, ATCC8739 |  | MIC90 | 3.9 µg/mL (≈ 12.1 µM) |
| N=C(N)c1ccccc1OCCCCCOc1ccccc1C(=N)N | microbial growth, broth dilution | BW25113 |  | MIC | > 200 µg/mL |
| COc1c(C)c(OS(=O)(=O)c2ccc3ccccc3c2)c(C)c(O)c1C(=O)/C=C/c1ccccc1 | microbial killing, broth dilution | ATCC25922 |  | MBC | > 5000 µg/mL |
